Test results published in PubChem BioAssay AID719 (SRMLSC, 2007).
The campaign covered roughly 85,000 compounds. About 940 (1.1%) were called active.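 How the source made its calls: active means viability at or below 50% in the single dose screen; inactive means viability above 50%.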 What follows is part of a selection rich in actives, with near analogues and random picks from the rest.

experiment: antiproliferative effect on LL 47 fibroblasts – human, LL 47 cells, CellTiter-Glo luminescence, primary screen (AID 719); settings: LL 47 human lung fibroblast viability, ATP luminescence; at 10 µM; active compounds read low;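 further: compound exposure lasted 72 h before the ATP readout; 100% = median luminescence of untreated cell-only wells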
Outline: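 Material: Human LL 47 lung fibroblast cells | Input: 1,150 cells/well | Buffer or medium: IMEM plus 15% FBS | Compound dosing: 0.1% DMSO in all compound wells | Times: Overnight cell rest, 72 h compound treatment at 37 °C | Signal: CellTiter-Glo luminescence measuring cellular ATP | Measure: % viability versus median cells-only luminescence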

Row | SMILES | viability
1 | Cn1c2ccccc2c2c(C(=O)N3CCN(c4ccc(F)cc4)CC3)cn(C3CCCC3)c(=O)c21 | 85.9% (inactive)
2 | O=C(NCCCn1ccnc1)Nc1ccc(Cl)cc1Cl | 102% (inactive)
3 | O=C(Nc1ccccc1-c1nnn(CC(=O)N2CCCc3ccccc32)n1)c1cccc(Cl)c1 | 52.5% (inactive)
4 | Cc1nc(NC(=O)C2CCCCC2)sc1C | 108% (inactive)
5 | CCOC(=O)c1c(N=CN(C)C)c(C#N)c2n1CCCC2 | 98.2% (inactive)
6 | COc1ccc(NC(=O)/C(Cl)=C(/Cl)S(=O)Cc2ccc(C)cc2)cn1 (stereo unspecified) | 1.6% (active)
7 | CC[C@]1(O)CC2CN(CCc3c([nH]c4ccccc34)[C@@](C(=O)OC)(c3cc4c(cc3OC)N(C=O)[C@H]3[C@@](O)(C(=O)OC)[C@H](OC(C)=O)[C@]5(CC)C=CCN6CC[C@]43[C@@H]65)C2)C1 (stereo partly specified) | 44.6% (active)
8 | CCOc1ccc(NS(=O)(=O)c2ccc(OCC(=O)NCCCOC)cc2)cc1 | 40.2% (active)
9 | Cc1nc(SCC(=O)Nc2cc(C)on2)c2c(C)c(C)sc2n1 | 99.4% (inactive)
10 | Cc1ccc(OCC(=O)Nc2ccc(-c3nnc(-c4ccco4)o3)cc2)cc1 | 91.8% (inactive)
11 | CN(C)c1ccnc2sc3c(=O)n(-c4ccc(Cl)cc4)cnc3c12 | 102% (inactive)
12 | COC(=O)c1ccccc1Sc1c(/C=N/OCc2ccc(Cl)cc2)c(C(F)(F)F)nn1C | 92.7% (inactive)
13 | CCn1nnnc1SCC(=O)c1ccc(C)cc1C | 99.4% (inactive)
14 | CC(=O)CCS(=O)(=O)c1ccc(C)c(C)c1 | 32.5% (active)
15 | Cc1nc(SCC(=O)Nc2cc(C)on2)c2c3c(sc2n1)CCCC3 | 94.8% (inactive)
16 | COc1ccc(NC(=O)CCN2CCCC2)c(OC)c1 | 104% (inactive)
17 | Nc1nonc1-c1nc2ccccc2n1Cc1ccc(F)cc1 | 52.3% (inactive)
18 | O=C(c1cc2sccc2n1Cc1ccc(F)cc1)N1CCc2ccccc21 | 95.6% (inactive)
19 | O=C(/C=C/c1ccc(Cl)cc1Cl)c1cccnc1 | 79% (inactive)
20 | C=CCn1c(SCc2c(C)noc2C)nc2sc3c(c2c1=O)CCC(C)C3 (stereo unspecified) | 47.2% (active)
21 | OC(CNCC1CCCO1)Cn1c2ccc(Br)cc2c2cc(Br)ccc21 (stereo unspecified) | 2.96% (active)
22 | O=C(CCn1c(SCC(=O)c2ccccc2)nc2ccccc2c1=O)NCc1ccc(F)cc1 | 103% (inactive)
23 | Cc1cc(SCC(=O)c2ccccc2)nc(SCC(=O)c2ccccc2)n1 | 102% (inactive)
24 | CCCn1nnc2sc3c(c2c1=O)CCC(C)C3 (stereo unspecified) | 88.2% (inactive)

Row | SMILES | viability
25 | COc1ccc(CC(=O)Nc2ccc(-c3nnc(-c4ccccc4)o3)cc2)cc1 | 105% (inactive)
26 | CN1CCN(CCCNC(=O)c2cc3c(=O)oc4ccccc4c3s2)CC1 | 105% (inactive)
27 | COc1ccc(Nc2ncc(C(=O)N3CCN(c4ccccc4OC)CC3)c3ccccc23)cc1 | 100% (inactive)
28 | COc1ccccc1NC1=NC(c2ccc(Cl)cc2)N=C(N)N1 (stereo unspecified) | 45.8% (active)
29 | Cc1sc2nc(SCC(N)=O)n(C)c(=O)c2c1C | 93.8% (inactive)
30 | CCOc1cccc(-n2nnnc2-c2ccc(OC)cc2)c1 | 47.7% (active)
31 | Fc1ccc(-n2c(Cc3ccccc3)nnc2SCc2nc(-c3ccc(Cl)cc3)no2)cc1 | 111% (inactive)
32 | Cc1ccc(-c2cc(C(=O)NCC3CCCO3)c3ccccc3n2)o1 (stereo unspecified) | 98.3% (inactive)
33 | CC(c1ccco1)N(C(=O)Nc1ccccc1)C1CCCCC1 (stereo unspecified) | 97.3% (inactive)
34 | Oc1c(Cl)cc(Cl)c(Cl)c1Cc1c(O)c(Cl)cc(Cl)c1Cl | 46.4% (active)
35 | O=C(CSc1nnc(-c2ccccn2)n1-c1ccccc1)Nc1ccc2c(c1)OCO2 | 89.6% (inactive)
36 | COCCn1c(SCc2nnc(-c3ccc(OC)c(OC)c3)o2)nc2sc3c(c2c1=O)CCC3 | 99.8% (inactive)
37 | C=C1c2cc(CC)ccc2NC(=O)N1c1ccc(C)cc1 | 102% (inactive)
38 | CC1=NN(/C(=N\c2nnc(C)s2)Nc2ccccc2)[C@H](c2ccc(C)cc2)S1 | 89.1% (inactive)
39 | CC1=CC(C)(C)Nc2ccc(OC(=O)CN3C(=O)C4CCCCC4C3=O)cc21 (stereo unspecified) | 39.7% (active)
40 | Cc1ccccc1-n1c(C)cc(/C=C2\NC(=O)NC2=O)c1C | 77.2% (inactive)
41 | CCCc1[nH]nc2c1C(c1ccc(Br)s1)C(C#N)=C(N)O2 (stereo unspecified) | 33.5% (active)
42 | CC1=C(C(=O)Nc2ccccc2)C(c2ccco2)C(C#N)=C(SCC(N)=O)N1 (stereo unspecified) | 88.2% (inactive)
43 | CCCCN(CCCC)C(=O)CCS(=O)(=O)c1ccc2c(c1)n(C)c(=O)c(=O)n2C | 96.8% (inactive)
44 | CCOC(=O)c1nnn(-c2nonc2-n2cccc2)c1CN1CCC(C(=O)OCC)CC1 | 95% (inactive)
45 | Cn1c(NC(=O)c2ccc3c(c2)OCO3)cc(=O)n(C)c1=O | 97% (inactive)
46 | CCCc1[nH]nc2c1C(c1ccc(OC(=O)c3ccco3)cc1)C(C#N)=C(N)O2 (stereo unspecified) | 95.1% (inactive)
47 | Cc1ccoc1C(=O)Nc1cccc(Oc2ccccc2)c1 | 103% (inactive)
48 | CCOC(=O)c1ccc2c(c1)nc(C)n2CC | 103% (inactive)

Row | SMILES | viability
49 | COC(=O)c1cc2nc(-c3ccccc3)cc(C(F)(F)F)n2n1 | 97.7% (inactive)
50 | COc1ccccc1-c1nc(C#N)c(N2CCC(C(N)=O)CC2)o1 | 89.3% (inactive)
51 | CCOC(=O)c1sc(NC(=O)c2ccncc2)nc1C | 98.9% (inactive)
52 | Cc1nc2ccccc2c(=O)n1CCCn1ccnc1 | 100% (inactive)
53 | C/C(=N\NC(=O)c1nc(C)cc(C)n1)c1ccccc1 | 106% (inactive)
54 | Cc1ccc(-n2c(SCC(=O)NCc3ccc4c(c3)OCO4)nnc2-c2cccnc2)c(C)c1 | 95.8% (inactive)
55 | Cc1ccccc1CSCCNC(=O)c1ccc(Cl)c(S(=O)(=O)N2CCOCC2)c1 | 97.8% (inactive)
56 | CCCCNS(=O)(=O)c1ccc(S(=O)(=O)n2cnc3ccccc32)cc1 | 107% (inactive)
57 | CCOc1ccc(N=C2NC(=O)S/C2=C\c2ccc(O)cc2)cc1 | 102% (inactive)
58 | COC(=O)C1=C(C(=O)OC)C2(OC1c1ccc(Br)cc1)C(=O)c1ccccc1C2=O (stereo unspecified) | 105% (inactive)
59 | COc1ccccc1N1CCN(Cc2nnnn2CCc2ccccc2)CC1 | 101% (inactive)
60 | O=c1c2ccccc2nc(N/N=C/c2ccccc2)n1O | 99.1% (inactive)
61 | Nc1nonc1-c1nc2ccccc2n1CCC(=O)O | 104% (inactive)
62 | O=C(Nc1cccc(F)c1)c1ccc(S(=O)(=O)N2CCCC2)cc1 | 109% (inactive)
63 | N/C(=N\OC(=O)Nc1ccc(Cl)c(Cl)c1)c1ncc(C(F)(F)F)cc1Cl | 97.2% (inactive)
64 | Cc1ccccc1N1CCN(CCCOc2ccc3c(C)cc(=O)oc3c2)CC1 | 94% (inactive)
65 | COC(=O)c1cc(OC)ccc1-c1ccc(OC)cc1 | 90.1% (inactive)
66 | CN(C)CCNC(CC(=O)Nc1ccc(Cl)c(Cl)c1)C(=O)O (stereo unspecified) | 102% (inactive)
67 | Cc1ccc(/C=N/NC(=O)C2=NNC(c3ccccc3)(c3ccccc3)C2)c(O)c1 | 19.2% (active)
68 | O=C(/C=C/NNC(=O)c1cccc(Br)c1)c1ccccc1 | 80.9% (inactive)
69 | O=C(Cn1c(-c2cscn2)nc2ccccc21)Nc1ccc(Cl)cc1 | 90.7% (inactive)
70 | Cc1ccc(-n2c(CNc3ccc(F)cc3)nnc2SCC(=O)N2CCOCC2)cc1 | 2.59% (active)
71 | COC(=O)c1ccc(NC(=O)C23CC4CC(C2)CC(n2cnc(Cl)n2)(C4)C3)cc1 | 96.5% (inactive)
72 | CC(=O)c1sc(NC(=O)c2ccc(C)cc2)nc1C | 105% (inactive)

Row | SMILES | viability
73 | COc1cccc2cc(C(=O)N3CCN(C(=O)c4ccccc4)CC3)c(=O)oc12 | 92.4% (inactive)
74 | O=C(CSc1nnc(Cc2ccccc2)n1-c1ccccc1)N1CCOCC1 | 109% (inactive)
75 | CCOc1ccc(-n2c(N)c(C(=O)NCC3CCCO3)sc2=S)cc1 (stereo unspecified) | 101% (inactive)
76 | COc1ccc(C(=O)Nc2ccc(F)cc2F)cc1 | 99.5% (inactive)
77 | COc1ccc(N(CC(=O)NC2CCCCC2)C(=O)CNC(=O)c2ccco2)c(OC)c1 | 96.4% (inactive)
78 | CCOC(=O)N1CCN(C(=O)c2nn(-c3ccc(C)cc3)c(=O)c3c2c2ccccc2n3C)CC1 | 19.7% (active)
79 | COc1ccc(-c2nnc(SCc3cccnc3)o2)cc1 | 105% (inactive)
80 | CC(=O)Oc1ccc(NC(=O)CCC2CCCCC2)c(C(=O)O)c1 | 93.2% (inactive)
81 | Cc1ccc(OCC(=O)N/N=C\c2ccco2)c(C)c1 | 108% (inactive)
82 | N=c1c2c3c(sc2nc2n1CCCCC2)CCCC3 | 102% (inactive)
83 | O=C(CC(O)(C(F)(F)F)C(F)(F)F)Nc1ccc(Cl)c(Cl)c1 | 22.4% (active)
84 | Oc1c(CN2CCN(c3ccc(F)cc3)CC2)cc(Cl)c2cccnc12 | 22.4% (active)
85 | CCCNC(=O)CN(Cc1ccccc1F)S(=O)(=O)c1ccc(C)cc1 | 105% (inactive)
86 | CC(C)c1nc2ccc(C(=O)O)cc2[nH]1 | 98.8% (inactive)
87 | Cc1cc(=O)oc2cc(OCC3CC(c4ccccc4Cl)=NO3)ccc12 (stereo unspecified) | 47.8% (active)
88 | Cc1cc(C)c2c(n1)nn1c(N3CCN(c4cccc(Cl)c4)CC3)cc(C)nc21 | 36.8% (active)
89 | CCn1c(=O)c(=O)n(CC)c2cc(S(=O)(=O)N3CCc4ccccc43)ccc21 | 70.5% (inactive)
90 | CCN1CCN(C(c2cccnc2)c2cc(Cl)c3cccnc3c2O)CC1 (stereo unspecified) | 75.3% (inactive)
91 | O=C1CCCCC(=O)c2ccccc2N1 | 96.7% (inactive)
92 | O=C(NCCN1CCN(Cc2ccccc2)CC1)c1cc2c(=O)[nH]c3ccccc3c2s1 | 42.8% (active)
93 | CC1CCN(C(=O)c2cc3nc(C4CC4)cc(C(F)(F)F)n3n2)CC1 | 96.3% (inactive)
94 | CCCc1nc2sc3c(c2c(=O)n1NC(=O)CCCl)CCCC3 | 80.4% (inactive)
95 | CN1CCN(CC(=O)Nc2sc3c(c2C#N)CCC(C(C)(C)C)C3)CC1 (stereo unspecified) | 2.62% (active)
96 | Cc1cc(O)cc(O)c1C(=O)Cc1cnn(-c2ccccc2)c1 | 98.6% (inactive)
